target: T1, Thymidine kinase, cytosolic (Cricetulus griseus, UniProt P09768); assay: Competitive inhibition of thymidine kinase in BHK21 (C13) cells using thymidine as substrate assessed as formation of TMP by Lineweaver-Burk plot analysis
T1 sequence (P09768 whole entry): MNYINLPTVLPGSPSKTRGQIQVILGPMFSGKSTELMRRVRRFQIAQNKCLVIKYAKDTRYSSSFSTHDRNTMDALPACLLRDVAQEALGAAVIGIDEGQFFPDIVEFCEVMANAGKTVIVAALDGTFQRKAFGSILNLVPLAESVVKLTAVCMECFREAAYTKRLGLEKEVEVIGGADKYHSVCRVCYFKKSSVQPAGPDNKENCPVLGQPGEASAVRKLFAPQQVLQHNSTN
Outline: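 BHK21(C13) cells sonicated in 0.05 M NaCl; 100000g supernatant stored in 50% glycerol at 4 °C. Assay in Tris-HCl 0.05 M pH 8.0, ATP 5 mM, MgCl2 2.5 mM, [14C]thymidine at four or more levels from 3.6 to 18 μM, two inhibitor levels plus a no-inhibitor control, duplicates, 10 min at 37 °C. [14C]TMP captured on DEAE-cellulose disks and counted by scintillation; Ki taken from Lineweaver-Burk plots.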

| Compound | Ki [µM] |
| --- | --- |
| CCC(=O)NCC(O)[C@H]1O[C@@H](n2cc(C)c(=O)[nH]c2=O)C[C@@H]1O (stereo partly drawn) | 160 |
| Cc1cn([C@H]2C[C@H](O)[C@@H](CSCCO)O2)c(=O)[nH]c1=O | 800 |
| Cc1cn([C@H]2C[C@H](O)[C@@H](CSCCCC(=O)O)O2)c(=O)[nH]c1=O | 1200 |
| CCCCNC[C@H]1O[C@@H](n2cc(C)c(=O)[nH]c2=O)C[C@@H]1O | 270 |
| Nc1cn([C@H]2C[C@H](O)[C@@H](CO)O2)c(=O)[nH]c1=O | 450 |
| CC(=O)N[C@H]1C[C@H](n2cc(C)c(=O)[nH]c2=O)O[C@@H]1CO | 2500 |
| CC(=O)NCCNC[C@H]1O[C@@H](n2cc(C)c(=O)[nH]c2=O)C[C@@H]1O | 250 |
| CCNC[C@H]1O[C@@H](n2cc(C)c(=O)[nH]c2=O)C[C@@H]1O | 190 |
| CCCCCCN(C[C@H]1O[C@@H](n2cc(C)c(=O)[nH]c2=O)C[C@@H]1O)C(C)=O | 4400 |
| CC(=O)N(C)CCN(C)C[C@H]1O[C@@H](n2cc(C)c(=O)[nH]c2=O)C[C@@H]1O | 900 |

The remaining compounds from weak to strong by Ki, led by results:

| Ki [µM] | Compound |
| --- | --- |
| 6500 | CC(=O)NC[C@H]1O[C@@H](n2cc(C)c(=O)[nH]c2=O)C[C@@H]1O [N-[(2R,5R)-3-Hydroxy-5-(5-methyl-2,4-dioxo-3,4-dihydro-2H-pyrimidin-1-yl)-tetrahydro-furan-2-ylmethyl]-acetamide] |
| 1700 | NCc1cn([C@H]2C[C@H](O)[C@@H](CO)O2)c(=O)[nH]c1=O |
| 500 | Cc1cn([C@H]2C[C@H](O)[C@@H](CSCCC(=O)O)O2)c(=O)[nH]c1=O |
| 270 | CC(=O)NCC(O)[C@H]1O[C@@H](n2cc(C)c(=O)[nH]c2=O)C[C@@H]1O (stereo partly drawn) |
| 220 | N#Cc1cn([C@H]2C[C@H](O)[C@@H](CO)O2)c(=O)[nH]c1=O |
| 180 | CCCCCCNC[C@H]1O[C@@H](n2cc(C)c(=O)[nH]c2=O)C[C@@H]1O |
| 72 | CCCCCn1c(=O)c(C)cn([C@H]2C[C@H](O)[C@@H](CO)O2)c1=O |
| 12 | CCS[C@H]1C[C@H](n2cc(C)c(=O)[nH]c2=O)O[C@@H]1CO |

From BindingDB's records for doi:10.1021/jm00192a005 (1979)
